The text below walks through data of ChEMBL document CHEMBL1148549, “A novel class of potent influenza virus inhibitors: polysubstituted acylthiourea and its fused heterocycle derivatives” (Bioorg Med Chem Lett, 2006).

In one test the test system is Influenza A virus. The test can be described thus: Inhibitory activity against influenza A3/Beijing/30/95 ([…]) virus in MDCK cells. Type of test: functional, organism-based. Put shortly:
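MDCK cells in 96-well plates were infected with influenza ([…]) virus at 50 PFU/well and treated with serially diluted compound. IC50 was calculated from the dilution series and reported in µM as the mean of at least three independent experiments run on different days.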

Another test relates to MDCK. The test is described as follows: Cytotoxicity in MDCK cells using MTS assay. To be noted: Canis lupus familiaris. Type of test: functional, cell-based.

As to `CCOc1cc(OCC)nc(NC(=S)NC(=O)c2ccc(-c3ccc([N+](=O)[O-])cc3)o2)n1`, the IC50 in the test with Influenza A virus is above 20000 nM. For the same molecule, the Activity result with MDCK is “Not toxic”.

For the molecule `Cc1cc(O)nc(NC(=S)NC(=O)c2ccc(-c3ccccc3Cl)o2)n1`, in the test on Influenza A virus, it took 320 nM to reach half-maximal inhibition (IC50). Further, the Activity entry in the test with MDCK is “Not toxic”.

Molecule `COc1cc(Cl)nc(NC(=S)NC(=O)c2ccc(Cl)nc2)n1` gave an IC50 in the test with Influenza A virus above 20000 nM. Further, the Activity result in the test with MDCK is “Not toxic”.

Molecule `CCOc1cc(C)nc(NC(=S)NC(=O)c2ccc(-c3ccccc3Cl)o2)n1` returned an IC50 in the test with Influenza A virus of 1650 nM. For the same molecule, in the test on MDCK, the Activity entry is “Not toxic”.

In the test with Influenza A virus, `Cc1cc(O)nc(NC(=S)NC(=O)c2ccc(-c3ccc([N+](=O)[O-])cc3)o2)n1` came in with an IC50 of 360 nM. For the same molecule, the Activity entry in the test with MDCK is “Not toxic”.

In the test on Influenza A virus, `Cc1cc(C)nc(NC(=S)NC(=O)c2cccnc2Cl)n1` came in with an IC50 of 7190 nM. In addition, in the test on MDCK, the Activity entry was “Not toxic”.

Turning to `CCOc1cc(OCC)n2s/c(=N\C(=O)c3ccc(Cl)nc3)nc2n1`, the concentration for half-maximal inhibition (IC50) with Influenza A virus was found to be 90 nM. The Activity result in the test with MDCK is “Not toxic”.

Regarding `COc1cc(OC)n2s/c(=N\C(=O)c3cccnc3)nc2n1`, in the test with Influenza A virus, the IC50 was above 20000 nM. The Activity result in the test with MDCK is “Not toxic”.

For the molecule `CC(C)(C)NC(=O)NC(=S)NC(=O)[C@@H]1[C@@H](C=C(Cl)Cl)C1(C)C`, the IC50 in the test with Influenza A virus came out at 260 nM. Moreover, in the test with MDCK, the Activity entry was “Not toxic”.

With `CC(C)(C)NC(=O)NC(=O)NC(=O)c1ccccc1`, in the test on Influenza A virus, the IC50 was above 20000 nM. For the same molecule, the Activity result in the test on MDCK is “Not toxic”.

Regarding `CCOc1cc(Cl)nc(NC(=S)NC(=O)c2cccnc2Cl)n1`, the IC50 in the test with Influenza A virus was above 20000 nM. For the same molecule, the Activity result in the test with MDCK was “Not toxic”.

Regarding `COc1cc(Cl)nc2n/c(=N/C(=O)c3ccc(Cl)nc3)sn12`, in the test with Influenza A virus, the IC50 was 9320 nM. The Activity result in the test with MDCK is “Not toxic”.

`CCOc1cc(Cl)nc(NC(=S)NC(=O)c2ccc(-c3ccccc3Cl)o2)n1`: in the test on Influenza A virus, the IC50 was above 20000 nM. Further, the Activity entry in the test with MDCK is “Not toxic”.

On to `COC(=O)NC(=S)NC(=O)NC(C)(C)C`, for which the midpoint of inhibition in the test with Influenza A virus, the IC50, lay at 1830 nM. In addition, the Activity entry in the test on MDCK is “Not toxic”.

Turning to `Cc1cc(Cl)nc(NC(=O)NC(=O)c2c(F)cccc2F)n1`, the IC50 in the test on Influenza A virus is above 20000 nM. For the same molecule, the Activity entry in the test with MDCK is “Not toxic”.

As for `COc1cc(OC)nc(NC(=S)NC(=O)c2ccc(-c3ccccc3Cl)o2)n1`, in the test with Influenza A virus, the IC50 came to 1770 nM. Also, the Activity entry with MDCK was “Not toxic”.

In the case of `COc1cc(OC)n2s/c(=N\C(=O)c3cccnc3Cl)nc2n1`, the IC50 with Influenza A virus was 2410 nM. Also, the Activity result in the test with MDCK was “Not toxic”.

With `Cc1cc(=O)nc2nc(NC(=O)c3ccc(-c4ccc([N+](=O)[O-])cc4)o3)sn12`, in the test with Influenza A virus, the IC50 was found to be 670 nM. Besides, the Activity entry with MDCK was “Not toxic”.

Take `COc1cc(C)nc(NC(=S)NC(=O)c2ccc(Cl)nc2)n1`: the IC50 in the test on Influenza A virus is above 20000 nM. Also, the Activity entry in the test on MDCK was “Not toxic”.

For the molecule `CCOc1cc(OCC)nc(NC(=S)NC(=O)c2ccc(Cl)nc2)n1`, in the test with Influenza A virus, the IC50 is above 20000 nM. For the same molecule, the Activity result in the test on MDCK is “Not toxic”.

The molecule `CCOc1cc(OCC)nc(NC(=S)NC(=O)c2ccc(-c3ccccc3Cl)o2)n1` came in with an IC50 with Influenza A virus of 80 nM. Further, the Activity entry in the test with MDCK was “Not toxic”.

For `COc1cc(OC)nc(NC(=S)NC(=O)c2cccnc2)n1`, the IC50 in the test with Influenza A virus is above 20000 nM. In addition, the Activity entry in the test on MDCK is “Not toxic”.

Take `COc1cc(Cl)nc(NC(=O)NC(=O)c2c(F)cccc2F)n1`: in the test with Influenza A virus, the IC50 was determined as 15900 nM. Also, in the test with MDCK, the Activity entry was “Not toxic”.

In the test on Influenza A virus, `CC(C)[C@H](C(=O)NC(=S)NC(=O)NC(C)(C)C)c1ccc(Cl)cc1` returned an IC50 of 1350 nM. Further, the Activity result in the test with MDCK was “Not toxic”.

In the test with Influenza A virus, `COc1cc(C)nc(NC(=S)NC(=O)c2ccc(-c3ccc([N+](=O)[O-])cc3)o2)n1` had an IC50 of 1220 nM. Further, the Activity result in the test on MDCK was “Not toxic”.

The molecule `CCOc1cc(OCC)nc(NC(=S)NC(=O)c2cccnc2Cl)n1` came in with an IC50 with Influenza A virus above 20000 nM. Also, the Activity entry in the test with MDCK was “Not toxic”.

`COc1cc(OC)nc(NC(=S)NC(=O)c2cnc(Cl)c(Cl)c2)n1` displayed an IC50 in the test on Influenza A virus of 18500 nM. Further, in the test with MDCK, the Activity result is “Not toxic”.

Take `COc1cc(OC)nc(NC(=S)NC(=O)c2ccc(-c3ccc([N+](=O)[O-])cc3)o2)n1`: the IC50 with Influenza A virus was above 20000 nM. The Activity entry in the test on MDCK is “Not toxic”.

`Cc1cc(C)nc(NC(=O)NC(=O)c2c(F)cccc2F)n1` gave an IC50 in the test with Influenza A virus above 20000 nM. Also, in the test on MDCK, the Activity entry is “Not toxic”.

`CCOc1cc(C)nc(NC(=S)NC(=O)c2ccc(-c3ccc([N+](=O)[O-])cc3)o2)n1` returned an IC50 in the test with Influenza A virus of 11300 nM. Besides, in the test with MDCK, the Activity result is “Not toxic”.

Consider `CC(C)C(C(=O)NC(=O)NC(=O)NC(C)(C)C)c1ccc(Cl)cc1` (configuration not stated), for which inhibition with Influenza A virus was half-maximal at 15500 nM (IC50). In addition, the Activity result with MDCK was “Not toxic”.

`O=C(NC(=S)Nc1nc(Cl)cc(Cl)n1)c1ccc(-c2ccccc2Cl)o1` displayed an IC50 with Influenza A virus of 14500 nM. In the test on MDCK, the Activity entry is “Not toxic”.

`CC(C)(C)NC(=O)NC(=S)NC(=O)[C@H]1[C@@H](/C=C(\Cl)C(F)(F)F)C1(C)C`: the IC50 in the test with Influenza A virus stood at 510 nM. Moreover, in the test with MDCK, the Activity entry was “Not toxic”.

`CC(C)(C)NC(=O)NC(=O)NC(=O)c1c(F)cccc1F` showed an IC50 in the test with Influenza A virus of 14100 nM. In addition, the Activity entry in the test with MDCK is “Not toxic”.

The molecule `CC(C)(C)NC(=O)NC(=S)NC(=O)c1ccccc1` showed an IC50 in the test with Influenza A virus of 1790 nM. The Activity entry in the test on MDCK was “Not toxic”.

Turning to `CCOc1cc(OCC)n2s/c(=N\C(=O)c3ccc(-c4ccc([N+](=O)[O-])cc4)o3)nc2n1`, in the test on Influenza A virus, the IC50 was 5250 nM. Also, the Activity result in the test on MDCK is “Not toxic”.

With `COc1cc(Cl)nc(NC(=S)NC(=O)c2cccnc2Cl)n1`, the IC50 in the test on Influenza A virus was found to be 2590 nM. Moreover, the Activity result in the test with MDCK was “Not toxic”.

`Cc1cc(O)nc(NC(=S)NC(=O)c2ccc(Cl)nc2)n1` came in with an IC50 with Influenza A virus of 8580 nM. The Activity result with MDCK was “Not toxic”.

In the test with Influenza A virus, `CCOc1cc(C)nc2n/c(=N/C(=O)c3ccc(-c4ccccc4Cl)o3)sn12` yielded an IC50 of 350 nM. In addition, the Activity entry in the test on MDCK was “Not toxic”.

In turn, `CC(C)(C)NC(=O)NC(=S)NC(=O)c1ccc(-c2ccccc2Cl)o1` gave an IC50 with Influenza A virus of 1420 nM. Also, the Activity entry in the test on MDCK was “Not toxic”.

`CC(C)(C)NC(=O)NC(=S)NC(=O)c1c(F)cccc1F` returned an IC50 with Influenza A virus of 1430 nM. Further, the Activity entry in the test with MDCK was “Not toxic”.

The molecule `COc1cc(C)nc(NC(=S)NC(=O)c2ccc(-c3ccccc3Cl)o2)n1` came in with an IC50 in the test on Influenza A virus above 20000 nM. In addition, in the test on MDCK, the Activity entry is “Not toxic”.

`CC(C)(C)NC(=O)NC(=S)NC(=O)COc1ccc(Cl)cc1Cl` yielded an IC50 in the test with Influenza A virus of 1670 nM. The Activity entry in the test on MDCK was “Not toxic”.

In the test on Influenza A virus, `COc1cc(OC)nc(NC(=O)NC(=O)c2c(F)cccc2F)n1` gave an IC50 above 20000 nM. The Activity result in the test with MDCK was “Not toxic”.

`COc1cc(Cl)nc(NC(=S)NC(=O)c2ccc(-c3ccccc3Cl)o2)n1` yielded a half-inhibitory concentration (IC50) in the test on Influenza A virus of 1290 nM. In the test on MDCK, the Activity entry is “Not toxic”.

In turn, `CC(C)(C)NC(=O)NC(=S)NC(=O)c1ccc(-c2ccc([N+](=O)[O-])cc2)o1` yielded an IC50 in the test on Influenza A virus of 1300 nM. For the same molecule, the Activity entry in the test on MDCK is “Not toxic”.
